Article PMC7423752 (Acta biomaterialia, 2020)

Legend:
[1] = test system: PSMA; conditions: cited from earlier work
[2] = target: PSMA; conditions: read-out: Kd to PSMA; cited from earlier work
[3] = cited from earlier work
[4] = test system: PSMA-positive prostate cancer C4–2 cells; assay: Cellular uptake of the micelle in cell monolayers; assay type: cell-based; conditions: 0.5 and 1 h incubation
Outline: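 C4–2 cells seeded at 2×10^5 per well 24 h ahead. They were exposed at 37°C for 0.5 and 1 h to micelles with or without the PSMA ligand, or to free test compound. Cells were then PBS-washed and RIPA-lysed. Part of the lysate went to BCA protein assay; the rest was treated with 4N NaOH (RT, 1 h), neutralised with phosphate buffer and DCM-extracted. Uptake was normalised to total protein; mean ± SD, n = 3.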

| SMILES | IC50 ([1]; read-out: IC50 towards PSMA) [nM] | Ki ([1]; read-out: Ki towards PSMA) [nM] | Kd [2] [nM] | water solubility [3] | cellular uptake, rank among groups [4] |
| --- | --- | --- | --- | --- | --- |
| O=C(O)CCC(NC(=O)NC(CCC(=O)O)C(=O)O)C(=O)O (centres unmarked) [DUPA, 2-[3-(1,3-dicarboxypropyl)ureido]pentanedioic acid] | 47 | 8 | 14 | – | – |
| CO[C@H]1C(=O)[C@]2(C)[C@@H](OC)C[C@H]3OC[C@@]3(OC(C)=O)[C@H]2[C@H](OC(=O)c2ccccc2)[C@]2(O)C[C@H](OC(=O)[C@H](O)[C@@H](NC(=O)OC(C)(C)C)c3ccccc3)C(C)=C1C2(C)C [cabazitaxel, Cabazitaxel] | – | – | – | very low | lowest uptake |
